PfGluPho inh: PfG6PD enzyme inhibitors, primary screen, biochemical, fluorescence intensity, uHTS; inhibition, % at 20 µM; glucose-6-phosphate dehydrogenase-6-phosphogluconolactonase (Plasmodium falciparum 3D7); PfGluPho enzyme, NADPH resazurin-diaphorase fluorescence; 350,000 tested, 0.78% active;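 active = inhibition reaching at least a set limit at 20 µM in the primary screen, cut at about 59% in these data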;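 also: 0% = DMSO wells with substrate and 100% = DMSO wells lacking glucose-6-phosphate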
HKDC1 inhibitor: HKDC1 hexokinase inhibitors, primary screen, biochemical, fluorescence, uHTS; Q2TB90; recombinant HKDC1, G6PDH/diaphorase resazurin coupled fluorescence; inhibition, % at 20 µM; 340,000 tested, 0.16% active;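 active = inhibition above about 35% when tested at 20 µM, limit read from the data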;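 also: plate controls were DMSO wells with enzyme for no effect and DMSO wells lacking enzyme for full effect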
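Test system: recombinant HKDC1 (HK5) hexokinase enzyme, produced in-house; Amount: enzyme 5 µg/mL final; Buffer or medium: Tris pH 8.0 buffer with MgCl2, Tween-20, BSA, BME; Reagent: glucose and ATP substrates; Doses: 20 µM test compound, 1% DMSO; Incubation: 90 min reaction incubation at room temperature, dark; Detection: resorufin fluorescence at 613 nm.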
A3A deaminase: APOBEC3A ssDNA deaminase inhibitors, primary screen, selectivity assay for APOBEC3G inhibitor project, biochemical, FAM/TAMRA oligo cleavage fluorescence; recombinant A3A, FAM/TAMRA ssDNA deamination fluorescence; inhibition, % at 20 µM; 330,000 tested, 0.41% active; AID 493011, 2011;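 active = at least 40% inhibition at 20 µM here, with at most 30% in a related deaminase screen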;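 also: plate controls were A3A with DMSO for no effect and wells lacking A3A enzyme for full effect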
M18AAP inhibitor: PfM18AAP inhibitors, malaria aminopeptidase, primary screen, biochemical, QFRET, recombinant enzyme | M18 aspartyl aminopeptidase (Plasmodium falciparum 3D7) | 290,000 tested, 1.2% active | H-Glu-NHMec fluorogenic cleavage | inhibition, % at 7.35 µM | AID 1822, 2009;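 active = inhibition above the campaign mean inhibition over all tested compounds plus 3 SD, cut at about 28% in these data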;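 also: 0% = plate median of test compound wells and 100% = 2 mM ZnCl2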
A3G deaminase: APOBEC3G DNA deaminase inhibitors, primary screen, biochemical, fluorescence, single-stranded DNA substrate, uHTS; 330,000 tested, 0.28% active; inhibition, % at 20 µM; DNA dC->dU-editing enzyme APOBEC-3G (Homo sapiens), Q9HC16; recombinant A3G, ssDNA deamination FAM/TAMRA fluorescence;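 active = inhibition of at least 40% at 20 µM, with no more than 30% in the related APOBEC3A deaminase screen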;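 also: plate controls were DMSO wells with A3G for no effect and wells lacking A3G enzyme for full effect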
SUMO HTRF inh: inhibitors of in vitro SUMOylation cascade, primary screen, biochemical, HTRF, uHTS | HTRF SUMOylation assay, SAE1/SAE2 + UBC9 | SUMO-conjugating enzyme UBC9 (Homo sapiens), P63279 | inhibition, % at 35 µM | 290,000 tested, 0.36% active; in the data active = inhibition above about 50%, passing the limit was not always enough
HKDC1 act conf2: HKDC1 hexokinase activators, confirmation, biochemical, single concentration | shares compounds with HKDC1 inhibitor | recombinant HKDC1, G6PDH/diaphorase resazurin fluorescence; stronger effect = lower value | inhibition, % at 20 µM | 740 tested, 14% active | AID 504708, 2011;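 active = inhibition at or below a set negative limit, negative inhibition meaning the enzyme was activated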
* hit, by the source's call; . = no result shown. Shown are actives, neighbours in structure and some others; about 2.4% of the full set was active somewhere.

SMILES	PfGluPho inh	HKDC1 inhibitor	A3A deaminase	M18AAP inhibitor	A3G deaminase	SUMO HTRF inh	HKDC1 act conf2
CCOc1ncccc1C(=O)Nc1ccccc1F	-4	-5	6	-1	1	-3	.
Fc1ccc(C2=Nn3c(Cc4ccccc4F)nnc3SC2)cc1	7	-2	-19	5	-6	12	.
Cc1ccccc1S(=O)(=O)c1c(C)cc(C)n(CC(C)C)c1=O	-13	71*	0	-8	-2	-7	-6
c1ccc(Nc2cc(Nc3ccccc3)[nH]n2)cc1	32	-47	3	7	-3	-35	-20
Cc1cc2cc(CN(Cc3cccs3)S(=O)(=O)c3ccc4c(c3)OCCO4)c(=O)[nH]c2cc1C	5	-47	-2	-8	-6	-12	-16
CCOc1cc(/C=N\NC(=O)OC(C)(C)C)ccc1OC(=O)c1ccco1	5	-3	1	7	-5	-9	.
CCN(CC(=O)Nc1c(F)cccc1F)C(=O)/C=C/c1ccc2ccccc2n1	-2	33	95	.	77	.	13
COC(=O)c1ccc(N2C(=O)CC(Sc3n[nH]c(C)n3)C2=O)cc1 (stereo unspecified)	-7	-3	-1	-69	10	9	.
CCc1nn2c(=O)cc(COc3ccc(/C=C4\C(=N)N5N=C(C)SC5=NC4=O)cc3)nc2s1	-24	58*	8	6	9	4	-27
COc1cc(OC)cc(C(=O)NC(=S)NNC(=O)c2cnccn2)c1	-3	-42	0	-1	-3	-135	-40*
O=C(CN1C(=O)/C(=C2\SC(=S)N(CCS(=O)(=O)O)C2=O)c2ccccc21)Nc1cccc(Br)c1	24	58*	.	-8	.	56*	13
Cc1nnc2ccc(-c3ccc(NS(C)(=O)=O)cc3)nn12	8	-2	-3	0	-7	7	.
COc1ccc2sc(-c3ccccc3OC)c(-c3ccc(OC)c(F)c3)c2c1	6	-2	-1	.	-6	.	.
Cc1ccc2c(c1C)-c1c(ccc(C)c1C)C(=O)C2=O	40	38*	.	.	.	.	12
O=C(NNC(=S)Nc1ccc(Cl)cc1)c1cccs1	-26	-3	1	8	-1	-9	.
COc1cc(/C=N/NC(=O)CSc2cc(C)c(Br)cc2C)ccc1O	-5	2	2	-7	-4	-8	.
COc1cccc(CC(Cc2nc3ccccc3[nH]2)c2nc3ccccc3[nH]2)c1 (stereo unspecified)	9	50*	-5	0	-6	-6	-28
O=C(CSc1n[nH]c(-c2cccnc2)n1)Nc1ccc([N+](=O)[O-])cc1Br	26	46*	-1	1	-4	3	56
O=[N+]([O-])c1ccc(-c2csc(N/N=C/c3cccnc3)n2)cc1	24	36*	3	-7	22	32	-25
CCOc1ccc(-n2c(C)cc(C(=O)CCl)c2C)cc1	8	35	1	-15	4	9	28
O=c1[nH]c(-[n+]2ccccc2)c(/C=N/NC([S-])=Nc2ccccc2)s1	28	0	-2	28	-6	2	.
CCN1CCN(c2ccc(S(=O)(=O)N3CCOCC3)cc2NC(=O)c2ccccc2OC(F)F)CC1	13	3	15	.	4	.	.
COc1cc(/C=N/NC(=O)NC2CCCCC2)ccc1O	-4	2	1	1	-5	11	.
COc1ccc(-c2csc(NC(=O)CSCc3c(C)noc3C)n2)cc1OC	-9	35	-5	-3	-8	-4	-33
Cc1ccc(NC(=O)CNc2cccc(Br)c2)cc1S(=O)(=O)N1CCOCC1	11	1	-3	.	-6	.	.
SMILES	PfGluPho inh	HKDC1 inhibitor	A3A deaminase	M18AAP inhibitor	A3G deaminase	SUMO HTRF inh	HKDC1 act conf2
CCN(CC)S(=O)(=O)c1ccc(N/N=C(\C)c2ccc(OC)cc2O)nc1	53	31	2	15	-2	3	20
CCn1c2ccccc2c2nnc(SCc3ccc(C(=O)OC)o3)nc21	27	29	3	-7	-1	-19	21
O=[N+]([O-])c1cc(Cl)ccc1Sc1ccccn1	51	0	-4	8	-5	-5	.
O=C(O)CSC1CC(=O)N(c2ccc(Cl)c(Cl)c2)C1=O (stereo unspecified)	-32	-1	-2	0	-4	8	.
CC(C)(C)c1nnc(N/N=C/c2cc(Br)ccc2O)n(N)c1=O	-5	-43	.	44*	.	-138	-49*
CC(C)CNc1nnnc2c1sc1nc(N3CCOCC3)c3c(c12)CC(C)(C)SC3	17	18	-19	-2	-4	9	.
CCc1ccc(S(=O)(=O)/N=C2/C=C(Sc3ncn[nH]3)C(=O)c3ccccc32)cc1	107*	71*	.	47*	.	92*	73
C#CCOCCOCCOCCNc1nc(N2CCN(C(=O)CCCCCCCCCCNC(=O)[C@H](CCCCN)n3cc(C[C@@H](C)CC)nn3)CC2)nc(N2CCN(C(=O)CCCCCCCCCCNC(=O)[C@H](CCCN=C(N)N)n3cc(C[C@@H](C)CC)nn3)CC2)n1	52	16	-7	.	-11	.	.
Fc1ccc(NC(=S)Nc2cccc3ccccc23)cc1F	34	8	-1	10	5	77	.
Cc1ccc(NC(=O)c2cc3ccccc3o2)cc1S(=O)(=O)N(C)C	27	5	.	0	.	-4	.
COc1ccc(CCNC(=O)CSc2nnc(CNc3ccc(Cl)cc3)o2)cc1OC	10	-9	-3	1	1	7	.
COc1cccc(/C=N/NC(=O)CNC(=O)c2ccncc2)c1O	-52	-12	-5	14	-4	-7	.
Cc1c(/C(O)=C2\C(=O)C(=O)N(CCN(C)C)C2c2ccccc2)cnn1-c1ccccc1 (stereo unspecified)	-5	-6	-5	1	-3	23	.
O=C(O)c1ccc(-c2ccc(/C=C3\NC(=O)N(Cc4ccc(Cl)cc4)C3=O)o2)cc1Cl	-24	6	89	-9	59	22	.
O=C(NCc1ccccc1CN1CCCCC1)c1ccc(Cl)cc1N1CCCC1=O	8	3	32	.	48	.	.

Source: PubChem (several laboratories)
